These results are taken from ChEMBL document CHEMBL3870322, “New telmisartan-derived PPARγ agonists: Impact of the 3D-binding mode on the pharmacological profile” (Eur J Med Chem, 2016).

SMILES strings stand for the structures. Activity calls are given as the source filed them. The rule behind the calls is not given here. Some results are limits rather than exact numbers.

The EC50 is the midpoint of the concentration-response curve.

Data set [1] concerns the target T1, Peroxisome proliferator-activated receptor gamma (Homo sapiens, UniProt P37231).
T1 sequence (P37231 whole entry): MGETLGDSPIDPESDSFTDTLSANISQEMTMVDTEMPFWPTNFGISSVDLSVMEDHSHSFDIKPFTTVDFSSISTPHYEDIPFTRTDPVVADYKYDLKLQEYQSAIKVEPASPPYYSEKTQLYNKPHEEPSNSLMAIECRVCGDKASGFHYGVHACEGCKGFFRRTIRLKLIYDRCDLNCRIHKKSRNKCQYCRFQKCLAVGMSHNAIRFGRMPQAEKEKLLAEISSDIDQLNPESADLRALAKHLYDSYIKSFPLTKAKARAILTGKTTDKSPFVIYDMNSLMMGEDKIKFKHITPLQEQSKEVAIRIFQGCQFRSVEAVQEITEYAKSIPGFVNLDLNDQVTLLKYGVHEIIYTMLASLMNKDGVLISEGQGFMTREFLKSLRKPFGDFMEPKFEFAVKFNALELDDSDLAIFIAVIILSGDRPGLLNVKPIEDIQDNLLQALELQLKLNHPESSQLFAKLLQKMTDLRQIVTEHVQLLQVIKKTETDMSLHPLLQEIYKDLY
Put plainly: Transactivation at Gal4 fused PPARgamma LBD (unknown origin) expressed in African green monkey COS7 cells after 42 hrs by luciferase assay. It is filed as cell-based, COS-7.

Data set [2] in a line: Growth inhibition of African green monkey COS7 cells at 50 uM after 72 hrs by crystal violet staining based assay. In kind it is cell-based, COS-7. The settings on record: chlorocebus aethiops; for inhibition at 72 h, 50 µM: COS7 cells, read-out: GI; for growth inhibition (GI): cos-7, 72 h, 50 µM. A digest of the protocol: (§1)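 Cells seeded in complete DMEM, LNCaP at 5×10⁴/well on poly-D-lysine-coated wells, COS-7 at 3×10⁴/well. After 24 h at 37 °C, compound added at 50 µM final (DMSO vehicle). Exposure 72 h, then PBS wash, fixation in 1% […]/PBS, crystal violet staining of chromatin, absorbance 590 nm. Biomass given as % of vehicle control; mean SD of at least two independent experiments.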

Data set [3] is described as follows: (§2) Growth inhibition of human LNCAP cells expressing PPARgamma at 50 uM after 72 hrs by crystal violet staining based assay. It is filed as functional. The settings on record: read-out: GI. A digest of the protocol: as §1
Data set [4] addresses T2, Peroxisome proliferator-activated receptor gamma (Mus musculus, UniProt P37238).
T2 sequence (P37238 whole entry): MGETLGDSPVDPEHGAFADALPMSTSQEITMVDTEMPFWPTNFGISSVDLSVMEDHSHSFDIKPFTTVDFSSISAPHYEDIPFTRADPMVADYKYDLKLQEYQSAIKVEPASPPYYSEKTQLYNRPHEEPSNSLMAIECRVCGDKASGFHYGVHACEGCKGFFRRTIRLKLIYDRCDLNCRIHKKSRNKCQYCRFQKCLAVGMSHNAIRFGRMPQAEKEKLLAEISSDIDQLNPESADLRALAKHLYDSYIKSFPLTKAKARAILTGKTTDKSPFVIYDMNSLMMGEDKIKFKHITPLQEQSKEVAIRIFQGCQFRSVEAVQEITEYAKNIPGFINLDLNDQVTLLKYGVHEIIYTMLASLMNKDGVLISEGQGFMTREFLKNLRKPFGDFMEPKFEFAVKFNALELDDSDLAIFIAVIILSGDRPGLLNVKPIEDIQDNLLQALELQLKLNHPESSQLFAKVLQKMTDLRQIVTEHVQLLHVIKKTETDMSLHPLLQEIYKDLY
The data set can be described thus: Full agonist activity at PPARgamma in mouse 3T3L1 preadipocytes assessed as increase in insulin induced adipocyte differentiation by measuring triglyceride accumulation at 1 uM after 9 days by Oil-Red O staining based assay. It is filed as cell-based. The following applies: 216 h. A digest of the protocol:
(§3)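 Postconfluent 3T3-L1 cells (DMEM, 10% FCS) differentiated over 9 days: 3 days with insulin (0.17 µM) plus dexamethasone (1 µM), 3 days with insulin (0.17 µM), then 3 days medium alone. Compound present throughout at 1 or 10 µM; DMSO vehicle. Day 9: PBS wash, Oil-Red O staining 1 h, dye extracted with 80% isopropanol, A515 read, expressed as ratio to vehicle; mean SD, three independent experiments.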

Data set [5] has as its target T3, Peroxisome proliferator-activated receptor gamma (Homo sapiens) (UniProt P37231).
T3 sequence (whole entry): T1 sequence (P37231 whole entry)
The data set can be described thus: Intrinsic activity at Gal4 fused PPARgamma LBD (unknown origin) expressed in African green monkey COS7 cells after 42 hrs by luciferase assay relative to pioglitazone. It is filed as cell-based. The settings on record: COS-7. A digest of the protocol:
(§4)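 COS-7 cells (10⁴/well, 24 h, 37 °C, 5% CO₂) transfected in serum-free medium with pGal5-TK-Luc, pGal4-hPPARγ-LBD and pRenilla-CMV (Lipofectamine 2000). After 4 h, compound or DMSO added across a concentration series. Dual-luciferase readout at 42 h, firefly normalized to Renilla. Maximal activation expressed as % of pioglitazone. Mean SD of three independent experiments, each run in triplicate.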

The next data set has as its system 3T3-L1. Put plainly: Induction of triglyceride accumulation in insulin-stimulated mouse 3T3L1 preadipocytes at 10 uM after 9 days by Oil-Red O staining based assay relative to control.
Data set [6] has as its target T2, Peroxisome proliferator-activated receptor gamma. Put plainly: Full agonist activity at PPARgamma in mouse 3T3L1 preadipocytes assessed as increase in insulin induced adipocyte differentiation by measuring triglyceride accumulation at 10 uM after 9 days by Oil-Red O staining based assay relative to control. It is filed as cell-based. The following applies: 216 h. An outline of the steps: as §3

Another data set has as its system LNCaP. The data set is described as §2. It is filed as functional. An outline of the steps:
as §1

Data set [7] concerns the target T3, Peroxisome proliferator-activated receptor gamma (Homo sapiens). The data set can be described thus: Intrinsic activity at Gal4 fused PPARgamma LBD (unknown origin) expressed in African green monkey COS7 cells at 20 uM after 42 hrs by luciferase assay relative to pioglitazone. In kind it is cell-based. The settings on record: COS-7. An outline of the steps: as §4

Data set [8] concerns the target T2, Peroxisome proliferator-activated receptor gamma. Put plainly: Full agonist activity at PPARgamma in mouse 3T3L1 preadipocytes assessed as increase in insulin induced adipocyte differentiation by measuring triglyceride accumulation at 1 to 10 uM after 9 days by Oil-Red O staining based assay relative to control. In kind it is cell-based. The following applies: 216 h.

As to `CCCCCCc1nc2ccccc2n1Cc1ccc(-c2ccccc2C(N)=O)cc1`, the EC50 in [1] worked out at 3.06 µM. The inhibition at 72 h, 50 µM in [2] amounted to 92.8%. The inhibition of growth at 50 µM in data set [3] was found to be 78.5%. For the same compound, the result in data set [4] was Active. This compound registered a %max in data set [5] of 37.8%.

As for `CCCc1nc2ccccc2n1Cc1ccc(-c2ccccc2C#N)cc1`, it took 5.01 µM to reach a half-maximal effect in data set [1] (EC50). Further, the inhibition at 72 h, 50 µM in data set [2] worked out at 61.9%. The inhibition of growth at 50 µM in [3] was 61.9%. Further, in [5], the %max was found to be 51.3%.

`CCCc1nc2ccccc2n1Cc1ccc(-c2ccc(C(=O)O)cc2)cc1`: in data set [1], the EC50 was 1.88 µM. In addition, in [2], the “growth inhibition (GI)” value is listed as “Non-Toxic”. Besides, the “fold change (FC)” value in the data set on 3T3-L1 is listed as 1.2. The compound also gave a %max in data set [5] of 84.1%.

Regarding `CCCc1nc2ccccc2n1Cc1ccc(-c2ccccc2C(N)=O)cc1`, in data set [1], the EC50 worked out at 3.15 µM. Further, in [2], the inhibition at 72 h, 50 µM stood at 33%. Also, the inhibition of growth at 50 µM in data set [3] stood at 33%. The compound further registered a %max in data set [5] of 21.1%.

As for `CCCc1nc2c(C)cc(-c3nc4ccccc4n3C)cc2n1Cc1ccc(-c2ccccc2C(=O)O)cc1` [TELMISARTAN], a half-maximal response in [1] (EC50) required 4.71 µM. Moreover, the “fold change (FC)” value in [6] was determined as 2. The “growth inhibition (GI)” value in data set [2] is “Non-Toxic”. Moreover, the %max in [5] is 50.9%.

`CCCc1cc2ccccc2n1Cc1ccc(-c2ccccc2C(N)=O)cc1`: the inhibition of growth at 50 µM in data set [3] lay in the range of 27.4 to 54.1%. Moreover, the %max in data set [5] was 11%.

In data set [1], `CCCc1cc2ccccc2n1Cc1ccc(-c2ccccc2C#N)cc1` gave an EC50 of 8.03 µM. The inhibition at 72 h, 50 µM in data set [2] was 36.8%. In [3], the inhibition of growth at 50 µM is 27.4 to 54.1%. In data set [5], the %max amounted to 21.7%.

As to `CCCCCc1nc2ccccc2n1Cc1ccc(-c2ccccc2C(N)=O)cc1`, the response in [1] was half-maximal at 3.9 µM (EC50). For the same compound, in [2], the “growth inhibition (GI)” value was “Toxic”. Also, the “growth inhibition (GI)” value in the data set on LNCaP is “Active”. Moreover, the outcome in data set [4] was Active. Further, the %max in data set [5] came out at 16.2%.

As to `CCCc1nc2ccccc2n1Cc1ccc(-c2ccccc2C(=O)O)cc1`, in data set [1], the EC50 fell in the range of 4.17 to 4.19 µM. In data set [2], the “growth inhibition (GI)” value is “Non-Toxic”. The “fold change (FC)” value with 3T3-L1 turned out to be 3.2. In data set [5], this compound gave a %max of 49.6%.

For `CCCCCCCc1nc2ccccc2n1Cc1ccc(-c2ccccc2C(N)=O)cc1`, in [1], it took 0.84 µM to reach a half-maximal effect (EC50). For the same compound, the “growth inhibition (GI)” value in [2] is listed as “Toxic”. In addition, the “growth inhibition (GI)” value in the data set with LNCaP is “Active”. For the same compound, in data set [4], the result was Active. The %max in data set [5] amounted to 32.8%.

`CCCc1cc2ccccc2n1Cc1ccc(-c2ccccc2C(=O)O)cc1` registered an EC50 in [1] of 1.86 µM. Besides, the “fold change (FC)” value in [6] was more than 3. Also, the inhibition of growth at 50 µM in data set [3] lay within 27.4 to 54.1%. The same compound returned a %max in data set [5] of 40%.

`CCCC1Sc2ccccc2N1Cc1ccc(-c2ccccc2C(=O)O)cc1` (stereo not given): in data set [1], the EC50 was 1.05 µM. The “fold change (FC)” value in data set [6] is more than 3. For the same compound, the “growth inhibition (GI)” value in data set [2] is on record as “Non-Toxic”. Besides, the %max in [5] was 57.4%.

Regarding `CCc1ccc(CCOc2ccc(CC3SC(=O)NC3=O)cc2)nc1` (stereo not given) [PIOGLITAZONE], the “growth inhibition (GI)” value in [2] was “Non-Toxic”. Also, the inhibition of growth at 50 µM in [3] amounted to 55.8%.

In the case of `CCCC1Sc2ccccc2N1Cc1ccc(-c2ccccc2C(N)=O)cc1` (stereo not given), the inhibition at 72 h, 50 µM in data set [2] came to 69.2%. Also, the inhibition of growth at 50 µM in data set [3] is 79%. The compound also showed a %max in data set [7] of 33.1%.

For the compound `CCCCCCc1nc2ccccc2n1Cc1ccc(-c2ccccc2C(=O)O)cc1`, in data set [1], the EC50 is 0.21 µM. The result in data set [8] was Active. In data set [2], the “growth inhibition (GI)” value was “Non-Toxic”. In [5], the %max turned out to be 75%.

The compound `CCCc1nc2ccccc2n1Cc1ccc(-c2cccc(C(=O)O)c2)cc1` gave an EC50 in data set [1] of 6.24 µM. Moreover, the “growth inhibition (GI)” value in data set [2] was “Non-Toxic”. Also, the “fold change (FC)” value with 3T3-L1 was 2.5. In addition, the %max in data set [5] is 44.7%.

Turning to `CCCCCc1nc2ccccc2n1Cc1ccc(-c2ccccc2C(=O)O)cc1`, a half-maximal response in data set [1] (EC50) required 0.4 µM. The result in data set [8] was Active. The “growth inhibition (GI)” value in [2] is “Non-Toxic”. Also, the %max in data set [5] stood at 55.4%.

As to `CCCCCCCc1nc2ccccc2n1Cc1ccc(-c2ccccc2C(=O)O)cc1`, the midpoint of the response in data set [1], the EC50, lay at 0.17 µM. Further, in data set [8], the result was Active. Also, in data set [2], the “growth inhibition (GI)” value is recorded as “Non-Toxic”. The compound also yielded a %max in data set [5] of 82.5%.
